{"source": "paper PMC5356508", "about": "(Bioconjugate chemistry, 2016)", "key": {"[1]": {"test_system": "A2780 human ovarian cancer cell line", "conditions": "cited from earlier work"}, "B16/F10 melanoma": {"test_system": "B16/F10 melanoma", "test": "Treatment of tumor-burdened mice", "type": "in vivo, C57BL/6 mice", "conditions": "treated days 0, 2, 5, 7, after 9 days", "outline": "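B16/F10 melanoma cells were implanted in C57BL/6 mice and grown to tumours of about 500 mm3. Groups of n=4 were injected on days 0, 2, 5 and 7 with native drug (2.5 or 40 mg/kg), nanoparticle formulations (2.5 mg/kg drug equivalent) or PBS control. Tumour volume was measured over time, and the % decrease versus control was taken at day 9.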"}, "[2]": {"test": "Accumulation of paclitaxel in solid tumors", "type": "in vivo, B16/F10 tumor-bearing C57BL/6 mice", "conditions": "C57BL/6, mouse, tumor homogenate, iv, 2.5 mg/kg"}, "[3]": {"test_system": "A2780 human ovarian cancer cell line", "test": "Antiproliferative assay", "type": "cell-based"}, "[4]": {"test": "Hydrolytic release of paclitaxel by compound 4 in buffer", "type": "physicochemical", "conditions": "3:1 methanol/PBS buffer pH 7.4; pseudo 1st order kinetics", "outline": "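Test compound stock in methanol was mixed with 1 M PBS pH 7.4 (3:1 methanol:buffer) in a sealed, stirred vial. Aliquots were taken at 0 min and from 30 to 1440 min. Parent and released drug were quantified by C18 reverse-phase HPLC (gradient from 1:1 MeOH:H2O to 100% MeOH, 1 mL/min) against standard curves of both compounds.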"}, "[5]": {"test": "Release of paclitaxel in bicarbonate buffer without or with dithiothreitol", "type": "physicochemical"}, "[6]": {"test": "Pharmacokinetics: whole blood paclitaxel levels in tumor burdened mice", "type": "in vivo, B16/F10 tumor burdened C57Bl/6 mice", "conditions": "5 μg injected, ELISA, Figure 3A"}, "[7]": {"test": "Generation of paclitaxel in rabbit whole blood", "type": "in vitro ADME", "conditions": "without BME"}}, "note": "Several values for one entry are separate records, joined by “and”; a condition that tells them apart may be missing. Equal values may be shown once. Read-outs that look alike come from different tables or passages of the source."}
{"smiles": "CC(=O)O[C@H]1C(=O)[C@@]2(C)[C@H]([C@H](OC(=O)c3ccccc3)[C@]3(O)C[C@H](OC(=O)[C@H](O)[C@@H](NC(=O)c4ccccc4)c4ccccc4)C(C)=C1C3(C)C)[C@]1(OC(C)=O)CO[C@@H]1C[C@@H]2O", "note": "[paclitaxel]", "values": [{"measurement": "IC50", "setting": "[1]", "result": "15 ± 1", "unit": "nM"}, {"measurement": "Response: Decrease in Tumor Volume vs Control", "setting": "B16/F10 melanoma; Paclitaxel dose 2.5 mg/kg", "result": "−24", "unit": "%"}, {"measurement": "Response: Decrease in Tumor Volume vs Control", "setting": "B16/F10 melanoma; Paclitaxel dose 40 mg/kg", "result": "−68", "unit": "%"}, {"measurement": "concentration at 24 h", "setting": "[2]", "result": 5, "unit": "ng/mL"}]}
{"smiles": "CC(=O)OC1C(=O)C2(C)C(OC(=O)OCOC(=O)CCCCC3CCSS3)CC3OCC3(OC(C)=O)C2C(OC(=O)c2ccccc2)C2(O)CC(OC(=O)C(O)C(NC(=O)c3ccccc3)c3ccccc3)C(C)=C1C2(C)C", "note": "(stereo not shown) [Compound 4, (7-O-Paclitaxelcarbonyloxy)methyl 5-(1,2-dithiolan-3-yl)pentanoate]", "values": [{"measurement": "IC50", "setting": "[3]", "result": "4.5 ± 0.4", "unit": "nM"}, {"measurement": "half-life of hydrolysis to paclitaxel", "setting": "[4]", "result": 3.2, "unit": "h"}]}
{"smiles": "CC(=O)O[C@H]1C(=O)[C@]2(C)[C@@H](OC(=O)OCc3ccc(SSc4ccccn4)cc3)C[C@H]3OC[C@@]3(OC(C)=O)[C@H]2[C@H](OC(=O)c2ccccc2)[C@]2(O)C[C@H](OC(=O)[C@H](O)[C@@H](NC(=O)c3ccccc3)c3ccccc3)C(C)=C1C2(C)C", "note": "[Compound 5]", "values": [{"measurement": "Percent conversion to paclitaxel", "setting": "[5]; Buffer + 3-fold excess DTT, 1 h (60 min)", "result": 90, "unit": "%"}, {"measurement": "Percent conversion to paclitaxel", "setting": "[5]; Buffer, incubation 0 h", "result": 0.3, "unit": "%"}, {"measurement": "Percent conversion to paclitaxel", "setting": "[5]; Buffer, incubation 1 h", "result": 4.1, "unit": "%"}, {"measurement": "Percent conversion to paclitaxel", "setting": "[5]; Buffer, incubation 4 h", "result": 4, "unit": "%"}, {"measurement": "Percent conversion to paclitaxel", "setting": "[5]; Buffer, incubation 48 h", "result": 14.4, "unit": "%"}, {"measurement": "Percent conversion to paclitaxel", "setting": "[5]; Buffer, incubation 72 h", "result": "50% and 50.4%"}, {"measurement": "IC50", "setting": "[3]", "result": "34 ± 18", "unit": "nM"}, {"measurement": "release of paclitaxel in the circulation (in words)", "setting": "[6]", "result": "rapidly degraded to the paclitaxel parent in the circulation"}, {"measurement": "Conversion to paclitaxel in rabbit whole blood (in words)", "setting": "[7]", "result": "completely converted to paclitaxel essentially immediately"}]}
{"smiles": "CC(=O)OC1C(=O)C2(C)C(O)CC3OCC3(OC(C)=O)C2C(OC(=O)c2ccccc2)C2(O)CC(OC(=O)C(OC(=O)CCC(=O)OCOC(=O)CCCCC3CCSS3)C(NC(=O)c3ccccc3)c3ccccc3)C(C)=C1C2(C)C", "note": "(stereo not shown) [Compound 6, ((5-(1,2-dithiolan-3-yl)pentanoyl)oxy)methyl paclitaxel-2′-yl succinate]", "values": [{"measurement": "IC50", "setting": "[3]", "result": "6.6 ± 1.7", "unit": "nM"}]}
